The source of these data is ChEMBL document CHEMBL1914456, “Design, synthesis and biological evaluation of mannosyl triazoles as FimH antagonists” (Bioorg Med Chem, 2011).

Series [1] deals with Type 1 fimbrin D-mannose specific adhesin (Escherichia coli K-12, UniProt P08191). Nature of the series: Antagonist activity at Escherichia coli recombinant C-terminal 6His-tagged FimH-CRD with a C-terminal thrombin cleavage site expressed in Escherichia coli HM125 assessed as inhibition of streptavidin-horseradish peroxidase conjugated TM-PAA polymer binding after 3 hrs by spectrophotometry. Put shortly: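 Plates coated overnight at 4 °C with 10 µg/mL FimH-CRD-Th-6His in 20 mM HEPES, 150 mM NaCl, 1 mM CaCl2, pH 7.4, then blocked with 3% BSA for 2 h at 4 °C. Fourfold serial dilutions in buffer with 5% DMSO plus 0.5 µg/mL streptavidin-peroxidase TM-PAA polymer, 3 h at 25 °C. ABTS for 4 min, stopped with oxalic acid, OD 415 nm. Duplicates, repeated at least twice; n-heptyl α-D-mannoside on each plate; IC50 from curve fit.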

Series [2] is described as follows: Thermodynamic solubility of the compound at pH 6.5 after 24 hrs by shake flask method using LC-MS analysis. It counts as physicochemical. Particulars: buffer, read-out: Therm_solubility. In short, it runs like this: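 1 mg solid shaken in 250 µL 50 mM phosphate buffer, pH 6.5: sonicated 15 min, shaken at 600 rpm and 25 °C for 2 h, then left 24 h. pH measured, then filtered by centrifugation. Filtrate diluted and quantified by LC-MS against a six-point calibration from 0.1 to 10 µg/mL.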

In the next series the test system is Escherichia coli. Briefly: Ratio of compound IC50 to n-heptyl alpha-D-mannopyranoside IC50 for Escherichia coli […] FimH assessed as disaggregation of microorganism from guinea pig erythrocytes measured for 1400 secs by aggregometry.
The nature of series [3]: Octanol-phosphate buffer distribution coefficient, log D of the compound at pH 7.4 after 2 hrs by shake flask method using LC-MS analysis. It counts as physicochemical. Put shortly: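 Miniaturized shake flask. Phosphate buffer (0.1 M, pH 7.4) and 1-octanol mutually saturated. Analyte at 1 µM in buffer, overlaid with octanol at two volume ratios chosen by ALOGPS-predicted logP, three determinations per ratio.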

Series [4] in a line: Permeability of the compound assessed as membrane retention at pH 5 to 7.4 after 16 hrs by PAMPA assay. It counts as ADME. The conditions noted are these: pH 5, 16 h. In short, it runs like this:
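PAMPA sandwich: donor wells with compound solution, acceptor filter impregnated with GIT-0 lipid and filled with acceptor sink buffer. Incubated undisturbed for 16 h. Donor and acceptor samples quantified by UV spectroscopy and LC-MS; log Pe and membrane retention calculated from these.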
(In general: In PAMPA a lipid-coated filter parts donor from acceptor wells.)

Series [5] can be described thus: Antagonist activity at Escherichia coli […] FimH assessed as disaggregation of microorganism from guinea pig erythrocytes measured for 1400 secs by aggregometry. It counts as functional. Particulars: read-out: IC50. In short, it runs like this:
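E. coli UTI89 and guinea pig erythrocytes (separated on Histopaque), each adjusted to OD600 of 4 (1.9 × 10⁸ CFU/mL and 2.2 × 10⁶ cells/mL). Aggregation read as optical density at 740 nm, 37 °C, stirring at 1000 rpm. Instrument calibrated with protein-poor plasma in PBS as 100% and protein-rich plasma with erythrocytes as 0%. Triplicates; IC50 from area under the disaggregation curve.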

The target in series [6] is Type 1 fimbrin D-mannose specific adhesin (Escherichia coli K-12) (UniProt P08191). Briefly: Ratio of compound IC50 to n-heptyl alpha-D-mannopyranoside IC50 for Escherichia coli recombinant C-terminal 6His-tagged FimH-CRD with a C-terminal thrombin cleavage site expressed in Escherichia coli HM125 assessed as inhibition of streptavidin-horseradish peroxidase conjugated TM-PAA polymer binding after 3 hrs by spectrophotometry. Put shortly: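 FimH-CRD-Th-6His from E. coli HM125, purified on Ni-NTA, coated at 10 µg/mL in assay buffer (20 mM HEPES, 150 mM NaCl, 1 mM CaCl2, pH 7.4) overnight at 4 °C. Wells blocked with 3% BSA for 2 h at 4 °C. Four-fold serial dilutions of compound in buffer with 5% DMSO were added with streptavidin-peroxidase-coupled TM-PAA polymer (0.5 µg/mL). Plates were incubated 3 h at 25 °C, 350 rpm. ABTS was developed 4 min, stopped with 2% oxalic acid, and read at 415 nm. Each compound was run in duplicate and repeated at least twice. IC50 is the concentration that halves maximal specific TM-PAA binding. rIC50 is compound IC50 divided by the IC50 of n-heptyl α-D-mannopyranoside run on the same plate.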

One may read the IC50 as the concentration at which inhibition is half-maximal. A word on the logD: it is the decadic logarithm of the distribution of all forms, ionised or not, between an organic phase and buffer at a given pH.

Values after ≈ are worked out from the molar mass of the structure shown.

Chain of Type 1 fimbrin D-mannose specific adhesin (Escherichia coli K-12) (P08191 whole entry): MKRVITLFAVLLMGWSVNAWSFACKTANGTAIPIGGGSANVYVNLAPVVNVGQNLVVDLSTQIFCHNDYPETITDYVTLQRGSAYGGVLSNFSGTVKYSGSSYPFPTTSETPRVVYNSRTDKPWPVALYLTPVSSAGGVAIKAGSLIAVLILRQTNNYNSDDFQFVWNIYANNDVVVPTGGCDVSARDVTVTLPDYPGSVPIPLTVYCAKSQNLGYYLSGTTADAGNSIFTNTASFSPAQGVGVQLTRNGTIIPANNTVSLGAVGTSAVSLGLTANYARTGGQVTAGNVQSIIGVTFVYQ
Chain of Type 1 fimbrin D-mannose specific adhesin (P08191 whole entry): as above

Turning to `Cc1ccc(-c2cn([C@H]3O[C@H](CO)[C@@H](O)[C@H](O)[C@@H]3O)nn2)cc1`, the IC50 was 0.248 µM in series [1] and 289 µM in series [5]. The solubility thermodynamic at 24 h in series [2] was 445 µg/mL (≈ 1380 µM). Besides, the figures for the Ratio IC50 (in the series on Escherichia coli; in series [6]) were 3.7 and 3.8, respectively. This compound registered a log distribution coefficient (logD) at 2 h in series [3] of 0.91. In addition, the R% in series [4] came out at 11.5%.
Consider `OC[C@H]1O[C@H](OCCc2cn(-c3ccncc3)nn2)[C@@H](O)[C@@H](O)[C@@H]1O`, for which the values for the IC50 in series [1] and in series [5] were 0.153 µM and 277 µM, respectively. The solubility thermodynamic at 24 h in series [2] was greater than 3000 µg/mL. For the same compound, the Ratio IC50 in the series on Escherichia coli came to 3.6; in series [6] it was 2.3. Moreover, the logD at 2 h in series [3] was less than -1.5. Also, in series [4], the R% is recorded as 4.3%.
In the case of `Nc1ccc(-n2cc(CO[C@H]3O[C@H](CO)[C@@H](O)[C@H](O)[C@@H]3O)nn2)cc1`, the results for the half-inhibitory concentration (IC50) in series [1] and in series [5] were 0.42 µM and 299 µM, respectively. In series [2], the solubility thermodynamic at 24 h was greater than 2000 µg/mL. In addition, the Ratio IC50 in the series on Escherichia coli came to 3.9; in series [6] it was 6.4. The logD at 2 h in series [3] came out at 0.2. In addition, the R% in series [4] is given as 4%.
Take `OC[C@H]1O[C@H](n2cc(-c3ccc(C(F)(F)F)cc3)nn2)[C@@H](O)[C@@H](O)[C@@H]1O`: the values for the IC50 in series [1] and in series [5] were 0.144 µM and 249 µM, respectively. In series [2], the solubility thermodynamic at 24 h is 159 µg/mL (≈ 424 µM). The Ratio IC50 in the series with Escherichia coli was found to be 3.2; in series [6], 2.2. Besides, the log distribution coefficient (logD) at 2 h in series [3] came out at 1.45. The R% in series [4] turned out to be 17.2%.
With `OC[C@H]1O[C@H](OCCc2cn(-c3ccc(F)cc3)nn2)[C@@H](O)[C@@H](O)[C@@H]1O`, the half-maximal inhibitory concentration (IC50) in series [1] was 0.196 µM; in series [5], 216 µM. Moreover, the solubility thermodynamic at 24 h in series [2] is greater than 3000 µg/mL. The Ratio IC50 was determined as 2.8 in the series on Escherichia coli and 3 in series [6]. Further, in series [3], the logD at 2 h is -0.21. Further, in series [4], the R% came to 4%.
